Molecules are shown by their SMILES.

The source of these data is ChEMBL document CHEMBL3259667, “Bis-aryloxadiazoles as effective activators of the aryl hydrocarbon receptor” (Bioorg Med Chem Lett, 2014).

In the first data set the target is T1, Aryl hydrocarbon receptor (Mus musculus, UniProt P30561).
T1 sequence (P30561 whole entry): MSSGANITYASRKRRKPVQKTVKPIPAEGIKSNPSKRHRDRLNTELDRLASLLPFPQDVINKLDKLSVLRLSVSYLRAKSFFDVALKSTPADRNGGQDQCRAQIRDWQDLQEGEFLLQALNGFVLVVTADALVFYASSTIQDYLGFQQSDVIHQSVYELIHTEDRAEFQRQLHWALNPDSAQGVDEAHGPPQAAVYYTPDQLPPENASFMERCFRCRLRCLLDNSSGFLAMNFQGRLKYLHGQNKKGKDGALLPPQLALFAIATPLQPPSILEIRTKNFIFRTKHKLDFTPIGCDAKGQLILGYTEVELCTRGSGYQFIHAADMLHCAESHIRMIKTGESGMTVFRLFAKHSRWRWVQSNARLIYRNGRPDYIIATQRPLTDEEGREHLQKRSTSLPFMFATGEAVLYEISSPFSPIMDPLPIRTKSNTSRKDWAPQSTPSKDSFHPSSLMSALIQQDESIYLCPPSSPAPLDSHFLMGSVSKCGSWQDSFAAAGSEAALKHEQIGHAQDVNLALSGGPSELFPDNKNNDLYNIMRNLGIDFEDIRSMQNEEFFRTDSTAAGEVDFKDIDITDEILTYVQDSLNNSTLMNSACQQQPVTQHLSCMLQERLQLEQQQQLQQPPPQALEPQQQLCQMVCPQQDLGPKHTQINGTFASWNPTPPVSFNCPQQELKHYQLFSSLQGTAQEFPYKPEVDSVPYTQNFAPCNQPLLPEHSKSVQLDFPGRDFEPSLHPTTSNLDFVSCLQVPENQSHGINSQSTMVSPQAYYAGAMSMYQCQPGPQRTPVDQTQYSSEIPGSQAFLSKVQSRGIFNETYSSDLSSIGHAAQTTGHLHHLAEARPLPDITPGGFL
Put plainly: Agonist activity at AHR in FVB/N mouse primary mammary epithelial cells assessed as upregulation of desmoglein-3 protein level at 10 nM after 144 hrs by Western blot analysis in presence of FGF2. The data set is classed as cell-based. The note with it: epithelial cell, 0.01 µM.
With `Clc1cc2c(cc1Cl)Oc1cc(Cl)c(Cl)cc1O2` [2,3,7,8-TETRACHLORODIBENZO-P-DIOXIN], the outcome was Active.

A further data set concerns the target T1, Aryl hydrocarbon receptor. Put plainly: Agonist activity at AHR in mouse HC11 cells assessed as upregulation of Cyp1a1 gene expression at 10 uM after 48 hrs by RT-PCR analysis relative to control. Format: cell-based. The conditions noted are these: hc11, 48 h. The method, boiled down: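 HC11 mammary epithelial cells were exposed for 48 hours to 10 μM compound. Expression of the AHR target gene Cyp1a1 served as the activity read-out.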
On to `COC(=O)c1cccc(-c2noc(-c3ccccc3F)n2)c1`, for which the Activity is reported as 0.29%.

With `Clc1ccc(-c2noc(-c3ccc(Cl)cc3Cl)n2)cc1`, the Activity came to 8.15%.

Consider `Clc1ccc(-c2nc(-c3ccncc3)no2)c(Cl)c1`, for which the Activity was determined as 0.37%.

For the compound `Clc1ccc(-c2nc(-c3ccccc3)no2)c(Cl)c1Cl`, the Activity is listed as 25.79%.

Take `COc1ccc(-c2nc(-c3ccccc3)no2)c([N+](=O)[O-])c1`: the Activity is 0.42%.

Regarding `C=CCOc1ccc(-c2noc(-c3ccc(Cl)cc3N)n2)cc1`, the Activity is 0.62%.

In the case of `Clc1ccc(-c2nc(-c3ccccc3Cl)no2)c(Cl)c1`, the Activity came to 5.91%.

In the case of `C#CCOc1ccc(-c2noc(-c3ccc(Cl)cc3N)n2)cc1`, the Activity is 0.38%.

Consider `O=[N+]([O-])c1cc(C(F)(F)F)ccc1-c1nc(-c2ccccc2)no1`, for which the Activity is given as 0.36%.

Turning to `Nc1cc(C(F)(F)F)ccc1-c1nc(-c2ccccc2)no1`, the Activity is reported as 58.63%.

In the case of `C#CCOc1ccc(-c2nc(-c3ccccc3)no2)c([N+](=O)[O-])c1`, the Activity came to 2.43%.

As for `FC(F)(F)c1cccc(-c2noc(-c3ccc(Cl)cc3Cl)n2)c1`, the Activity is reported as 1.84%.

As for `C#CCOc1ccc(-c2noc(-c3ccc(Cl)cc3[N+](=O)[O-])n2)cc1`, the Activity was 0.29%.

As to `Clc1ccc(-c2nc(-c3ccccc3)no2)c(Cl)c1`, the Activity is given as 128.53%.

For the compound `Nc1cc(Cl)ccc1-c1nc(-c2ccccc2)no1`, the Activity is given as 638.8%.

Take `C#CCOc1ccc(-c2noc(-c3ccc(Cl)cc3Cl)n2)cc1`: the Activity was 0.66%.

Regarding `O=[N+]([O-])c1cc(F)ccc1-c1nc(-c2ccccc2)no1`, the Activity was 122.64%.

In the case of `O=[N+]([O-])c1cc(Cl)ccc1-c1nc(-c2ccncc2)no1`, the Activity worked out at 8.25%.

For the compound `Clc1ccc(-c2nc(-c3ccncc3)no2)c(Cl)c1Cl`, the Activity came to 0.53%.

As to `CC(=O)Oc1ccc(-c2nc(-c3ccncc3)no2)c([N+](=O)[O-])c1`, the Activity turned out to be 0.35%.

For `O=C(O)c1cccc(-c2noc(-c3ccccc3F)n2)c1` [ATALUREN], the Activity came out at 3.71%.

`O=[N+]([O-])c1cc(O)ccc1-c1nc(-c2ccccc2)no1`: the Activity is given as 0.25%.

For `COC(=O)c1cccc(-c2noc(-c3ccc(Cl)cc3Cl)n2)c1`, the Activity was determined as 0.18%.

With `COC(=O)Oc1ccc(-c2nc(-c3ccccc3)no2)c([N+](=O)[O-])c1`, the Activity was 0.39%.

In the case of `Clc1cccc(-c2noc(-c3ccc(Cl)cc3Cl)n2)c1`, the Activity is given as 1.59%.

The next data set has as its target T1, Aryl hydrocarbon receptor. Put plainly: Agonist activity at AHR in FVB/N mouse primary mammary epithelial cells assessed as upregulation of desmoglein-3 protein level at 10 uM after 144 hrs by Western blot analysis in presence of FGF2. Format: cell-based. The note with it: epithelial cell.
Take `Clc1ccc(-c2nc(-c3ccccc3)no2)c(Cl)c1Cl`: the Activity result is recorded as “Not Active”.

Consider `Nc1cc(C(F)(F)F)ccc1-c1nc(-c2ccccc2)no1`, for which the result was Active.

Regarding `FC(F)(F)c1cccc(-c2noc(-c3ccc(Cl)cc3Cl)n2)c1`, the Activity entry was “Not Active”.

As to `Clc1ccc(-c2nc(-c3ccccc3)no2)c(Cl)c1`, the result was Active.

With `Nc1cc(Cl)ccc1-c1nc(-c2ccccc2)no1`, the result was Active.

`O=[N+]([O-])c1cc(F)ccc1-c1nc(-c2ccccc2)no1`: the result was Active.
